Source: ChEMBL document CHEMBL1138558, “Synthesis of some new 1,2,4-triazoles, their Mannich and Schiff bases and evaluation of their antimicrobial activities” (2009)
Calls of active or inactive are those of the source. The calls are words filed in the database; no cut-off is given here.

Assays:
Format in all cases: functional
Pseudomonas aeruginosa = test: Antimicrobial activity against Pseudomonas aeruginosa ATCC 27853 at 10 mg/mL after 18 hrs by agar-well diffusion method; details: for zone of inhibition at 10000 µg/mL: ATCC 27853, 18 h, read-out: IZ
Method in brief: (§1)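 Agar-well diffusion: each bacterium suspended in Mueller Hinton broth at about 10⁶ cfu/mL, flood-inoculated onto Mueller Hinton agar and dried. 5-mm wells were cut with a sterile cork-borer and filled with the test solution. Plates were incubated 18 h at 35 °C. The read-out was the diameter of the inhibition zone.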

[1] = system: Yersinia pseudotuberculosis; test: Antimicrobial activity against Yersinia pseudotuberculosis ATCC 911 at 10 mg/mL after 18 hrs by agar-well diffusion method; details: for zone of inhibition at 10000 µg/mL: ATCC 911, 18 h, read-out: IZ
Method in brief: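 Bacteria suspended in Mueller Hinton broth at about 10⁶ cfu/mL, flood-inoculated onto Mueller Hinton agar and dried. Test substance placed into 5-mm wells bored with a sterile cork-borer. Incubation 18 h at 35 °C, then the inhibition zone around each well measured.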

Bacillus cereus = test: Antimicrobial activity against Bacillus cereus 702 Roma at 10 mg/mL after 18 hrs by agar-well diffusion method; details: for zone of inhibition at 10000 µg/mL: read-out: IZ; method in brief: as §1
Candida albicans = test: Antimicrobial activity against Candida albicans ATCC 60193 at 10 mg/mL after 18 hrs by agar-well diffusion method; details: for zone of inhibition at 10000 µg/mL: ATCC 60193, 18 h, read-out: IZ
Method in brief: (§2)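 Candida cultures were suspended in Mueller Hinton broth at about 10⁶ cfu/mL, flood-inoculated onto Sabouraud dextrose agar and dried. Test solution was loaded into 5-mm wells bored in the agar. Plates were incubated 18 h at 35 °C, and activity was scored as the inhibition zone around each well.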

Candida tropicalis = test: Antimicrobial activity against Candida tropicalis ATCC 13803 at 10 mg/mL after 18 hrs by agar-well diffusion method; details: for zone of inhibition at 10000 µg/mL: ATCC 13803, 18 h, read-out: IZ; method in brief: as §2
Staphylococcus aureus = test: Antimicrobial activity against Staphylococcus aureus ATCC 25923 at 10 mg/mL after 18 hrs by agar-well diffusion method; details: for zone of inhibition at 10000 µg/mL: ATCC 25923, 18 h, read-out: IZ; method in brief: as §1
Enterococcus faecalis = test: Antimicrobial activity against Enterococcus faecalis ATCC 29212 at 10 mg/mL after 18 hrs by agar-well diffusion method; details: for zone of inhibition at 10000 µg/mL: ATCC 29212, 18 h, read-out: IZ; method in brief: as §1
Escherichia coli = test: Antimicrobial activity against Escherichia coli ATCC 25922 at 10 mg/mL after 18 hrs by agar-well diffusion method; details: for zone of inhibition at 10000 µg/mL: ATCC 25922, 18 h, read-out: IZ; method in brief: as §1

Compound	zone of inhibition at 10000 µg/mL (Pseudomonas aeruginosa) [mm]	zone of inhibition at 10000 µg/mL [1] [mm]	zone of inhibition at 10000 µg/mL (Bacillus cereus) [mm]	zone of inhibition at 10000 µg/mL (Candida albicans) [mm]	zone of inhibition at 10000 µg/mL (Candida tropicalis) [mm]	zone of inhibition at 10000 µg/mL (Staphylococcus aureus) [mm]	zone of inhibition at 10000 µg/mL (Enterococcus faecalis) [mm]	zone of inhibition at 10000 µg/mL (Escherichia coli) [mm]	inhibition zone (IZ) (Candida albicans)	inhibition zone (IZ) (Candida tropicalis)	inhibition zone (IZ) (Pseudomonas aeruginosa)	inhibition zone (IZ) [1]	inhibition zone (IZ) (Bacillus cereus)	inhibition zone (IZ) (Staphylococcus aureus)	inhibition zone (IZ) (Enterococcus faecalis)	inhibition zone (IZ) (Escherichia coli)
CC(C)CSc1nnc(-c2ccncc2)n1-c1ccccc1	30	30	30	8	8	25	30	25								
COc1ccc(/C=N/NC(=O)CSc2nnc(-c3ccncc3)n2-c2ccccc2)cc1	30	30	25			28	28	24	inactive	inactive						
S=c1n(CNCCN2CCOCC2)nc(-c2ccncc2)n1-c1ccccc1	14	22	15			21	16	20	inactive	inactive						
O=C(CSc1nnc(-c2ccncc2)n1-c1ccccc1)N/N=C/c1c(Cl)cccc1Cl									inactive	inactive	inactive	inactive	inactive	inactive	inactive	inactive
Cc1ccc(NC(=S)NNC(=O)CSc2nnc(-c3ccncc3)n2-c2ccccc2)cc1				7	7						inactive	inactive	inactive	inactive	inactive	inactive
CSc1nnc(-c2ccncc2)n1-c1ccccc1	30	30	30	9	9	25	30	30								
Cc1ccc(-n2c(S)nnc2CSc2nnc(-c3ccncc3)n2-c2ccccc2)cc1			6				15		inactive	inactive	inactive	inactive		inactive		inactive
O=C(CSc1nnc(-c2ccncc2)n1-c1ccccc1)N/N=C/c1ccncc1									inactive	inactive	inactive	inactive	inactive	inactive	inactive	inactive
O=C(CSc1nnc(-c2ccncc2)n1-c1ccccc1)N/N=C/c1ccccc1O	30	30	25			25	30	30	inactive	inactive						
O=C(CSc1nnc(-c2ccncc2)n1-c1ccccc1)N/N=C/c1ccc(O)c(O)c1									inactive	inactive	inactive	inactive	inactive	inactive	inactive	inactive
S=c1n(CN2CCN(Cn3nc(-c4ccncc4)n(-c4ccccc4)c3=S)CC2)nc(-c2ccncc2)n1-c1ccccc1									inactive	inactive	inactive	inactive	inactive	inactive	inactive	inactive
NNC(=O)CSc1nnc(-c2ccncc2)n1-c1ccccc1									inactive	inactive	inactive	inactive	inactive	inactive	inactive	inactive
Cc1ccc(-n2c(CSc3nnc(-c4ccncc4)n3-c3ccccc3)nn(CN3CCN(C)CC3)c2=S)cc1									inactive	inactive	inactive	inactive	inactive	inactive	inactive	inactive
O=C(CSc1nnc(-c2ccncc2)n1-c1ccccc1)N/N=C/c1ccc(F)cc1	38	25	23			30	30	30	inactive	inactive						
CN1CCN(Cn2nc(-c3ccncc3)n(-c3ccccc3)c2=S)CC1	30	24	23			24	28	24	inactive	inactive						
O=C(CSc1nnc(-c2ccncc2)n1-c1ccccc1)N/N=C/c1cccnc1		7						8	inactive	inactive	inactive		inactive	inactive	inactive	
S=c1oc(CSc2nnc(-c3ccncc3)n2-c2ccccc2)nn1CNCCN1CCOCC1								6	inactive	inactive	inactive	inactive	inactive	inactive	inactive	
Sc1nnc(CSc2nnc(-c3ccncc3)n2-c2ccccc2)o1			6	6	6	8					inactive	inactive			inactive	inactive
Cc1ccc(N(C)c2nnc(CSc3nnc(-c4ccncc4)n3-c3ccccc3)s2)cc1	15	16	17			22	7	28	inactive	inactive						
O=C(CSc1nnc(-c2ccncc2)n1-c1ccccc1)N/N=C/c1ccccn1	40	30	20			24	20	42	inactive	inactive						
Sc1nnc(-c2ccncc2)n1-c1ccccc1									inactive	inactive	inactive	inactive	inactive	inactive	inactive	inactive
Cc1ccc(Nc2nnc(CSc3nnc(-c4ccncc4)n3-c3ccccc3)s2)cc1	35	22	20			25	20	31	inactive	inactive						
CCOC(=O)CSc1nnc(-c2ccncc2)n1-c1ccccc1				13	13						inactive	inactive	inactive	inactive	inactive	inactive
